Measured values from ChEMBL document CHEMBL1143032, “The concise synthesis of chalcone, indanone and indenone analogues of combretastatin A4” (Bioorg Med Chem, 2007).
pIC50: −log10 of the molar value.

Assays:
[1] = Inhibition of bovine brain tubulin polymerization; design: species or system Bos taurus
In short: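 Tubulin assembly assay. The parameter measured was inhibition of the extent of assembly.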

[2] = tested on: MCF7; experiment: Growth inhibition of MCF7 cells after 48 hrs; type: functional; conditions: Homo sapiens, MCF7, 48 h
[3] = tested on: CA46; experiment: Growth inhibition of CA46 cells; type: functional; conditions: Homo sapiens

Row | pIC50 [1] | GI50 [2] | SMILES | GI50 [3]
1 | 5.60 | > 1000 nM | COc1ccc(/C=C(/C(=O)c2cc(OC)c(OC)c(OC)c2)c2ccc(OC)cc2)cc1 | –
2 | 4.44 | – | COc1ccc(C2=C(C(=O)c3cc(OC)c(O)c(OC)c3)c3cc(O)c(OC)cc3C2=O)cc1O | –
3 | – | 26 nM | COc1ccc(/C=C\c2cc(OC)c(OC)c(OC)c2)cc1O [COMBRETASTATIN A4] | –

Further lines, the compound ahead of its results:

Row | SMILES | pIC50 [1] | GI50 [2] | GI50 [3]
4 | COc1ccc(/C=C(\C(=O)c2cc(OC)c(OC)c(OC)c2)c2ccc(OC)cc2)cc1 | 5.18 | > 1000 nM | –
5 | COc1ccc(-c2[nH]c3cc(OC)ccc3c2C(=O)c2cc(OC)c(OC)c(OC)c2)cc1 | – | – | 45 nM
6 | COc1ccc(C2=C(C(=O)c3cc(OC)c(OC)c(OC)c3)C(=O)c3cc(OC)c(OC)c(OC)c32)cc1O | 4.70 | – | –
